pIC50: −log10 of the molar value. The source made the active and inactive calls. No rule for the calls is given here.
Tests used:
[1] = system: Severe acute respiratory syndrome-related coronavirus; assay: Inhibition of SARS coronavirus nsP13 helicase activity expressed in Escherichia coli Rosetta assessed inhibition of DNA unwinding activity at 10 uM by FRET assay
Method in brief: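 FRET dsDNA-unwinding assay using fluorescein/TAMRA-labelled duplex. When nsP13 unwinds the duplex, fluorescein emission is unquenched. Compound was added to the unwinding reaction at 10 µM, and fluorescence was read at 535 nm.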

Hepacivirus hominis [2] = assay: Inhibition of HCV NS3 helicase overexpressed in Escherichia coli BL21(DE3) assessed as inhibition of DNA unwinding activity at 10 uM by FRET assay
[3] = system: Severe acute respiratory syndrome-related coronavirus; assay: Inhibition of SARS coronavirus nsP13 ATP hydrolysis activity expressed in Escherichia coli Rosetta assessed as inhibition of inorganic phosphate release at 10 uM by AM/MG-based colometric analysis in the presence of M13 ssDNA
Hepacivirus hominis [4] = assay: Inhibition of HCV NS3 helicase ATP hydrolysis activity overexpressed in Escherichia coli BL21(DE3) assessed as inhibition of inorganic phosphate release by AM/MG-based colometric analysis in the presence of M13 ssDNA
MCF-10A = assay: Cytotoxicity in human MCF10A cells at 2 uM measured every 24 hrs for 3 days by hemocytometry; format: cell-based; conditions: 72 h
Method in brief: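 MCF10A breast epithelial cells grown at 37°C in 5% CO2 and seeded at 2.0 × 10^5 per well. They were exposed to compound at 2 µM and harvested every 24 h for 3 days. Viable cells were counted by hemacytometer. Results are mean ± standard deviation, n = 6, compared by Student t-test.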

[5] = Inhibition of SARS coronavirus nsP13 ATP hydrolysis activity expressed in Escherichia coli Rosetta assessed as inhibition of inorganic phosphate release by AM/MG-based colometric analysis in the presence of M13 ssDNA; design: species or system Severe acute respiratory syndrome-related coronavirus
Method in brief: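 ATP hydrolysis was measured colorimetrically as phosphate complex formation with ammonium molybdate/malachite green. Reactions ran with a range of compound concentrations. IC50 was derived from the concentration series.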

Structure (SMILES)	inhibition [1]	inhibition (Hepacivirus hominis [2])	inhibition [3]	inhibition (Hepacivirus hominis [4])	Activity (MCF-10A)	pIC50 [5]
O=c1cc(-c2ccc(O)c(-c3c(O)cc(O)c4c(=O)cc(-c5ccc(O)cc5)oc34)c2)oc2cc(O)cc(O)c12	inactive	inactive	20%	inactive		
O=c1c(O)c(-c2cc(O)c(O)c(O)c2)oc2cc(O)cc(O)c12 [MYRICETIN]	inactive	inactive	> 90%	inactive	Non-toxic	
C[C@H]1O[C@@H](Oc2c(-c3cc(O)c(O)c(O)c3)oc3cc(O)cc(O)c3c2=O)[C@@H](O)[C@@H](O)[C@@H]1O	inactive	inactive	20%	inactive		
O=c1cc(-c2ccc(O)cc2)oc2cc(O)c(O)c(O)c12 [SCUTELLAREIN]	inactive	inactive	> 90%	inactive	Non-toxic	6.07
O=c1cc(-c2ccccc2)oc2cc(O)c(O)c(O)c12	inactive	inactive		inactive		
C=C(C)C(C)CC[C@@H](C)[C@H]1CC[C@@]2(C)[C@@H]3CC[C@H]4C(C)(C)C(=O)CC[C@]4(C)C3=CC[C@]12C (some centres not stated)	inactive	inactive		inactive		
CC(C)=CCc1c(O)cc2oc3cc(O)c(O)c(CC=C(C)C)c3c(=O)c2c1O	inactive	inactive		inactive		
COc1ccc(C(=O)O[C@H]2[C@@H]3C=CO[C@@H](O[C@@H]4O[C@H](CO)[C@@H](O)[C@H](O)[C@H]4O)[C@@H]3[C@@]3(CO)O[C@@H]23)cc1O	inactive	inactive		inactive		
C=C1CC[C@@H]2[C@H]([C@H]3[C@H]1CC[C@]3(C)O)C2(C)C	inactive	inactive		inactive		
COc1c(O)cc2oc3cc(O)c(CC=C(C)C)c(O)c3c(=O)c2c1CC=C(C)C	inactive	inactive		inactive		
C=C(C)C(C)(C)CC[C@@H](C)[C@H]1CC[C@@]2(C)[C@@H]3CC[C@H]4C(C)(C)C(=O)CC[C@]4(C)C3=CC[C@]12C	inactive	inactive		inactive		
COc1c(O)cc2oc3cc(O)c4c(c3c(=O)c2c1CC=C(C)C)OC(C)(C)CC4	inactive	inactive		inactive		
CC1(C)CC[C@]2(C)CC=C3[C@]4(C)CC[C@H]5C(C)(C)[C@@H](O)CC[C@]5(C)[C@H]4CC[C@@]3(C)[C@@H]2C1	inactive	inactive	20%	inactive		
COc1c2c(cc3oc(CO[C@@H]4O[C@H](CO)[C@@H](O)[C@H](O)[C@H]4O)cc(=O)c13)O[C@H](C(C)(C)O)C2	inactive	inactive		inactive		
C[C@H]1[C@@H](O)CC[C@@H]2[C@]1(C)CC[C@H]1[C@@]2(C)CC[C@@]2(C)[C@@H]3CC(C)(C)CC[C@]3(C)CC[C@]12C	inactive	inactive		inactive		
O=C(/C=C/c1ccccc1)NCCCCNC(=O)c1ccc(O)cc1	inactive	inactive		inactive		
C/C=C(/C)C(=O)O[C@H]1Cc2c(cc3oc(C)cc(=O)c3c2O)OC1(C)C	inactive	inactive		inactive		
C[C@H]1[C@H](C)CC[C@]2(C(=O)O)CC[C@]3(C)C(=CC[C@@H]4[C@@]5(C)CC[C@H](O)C(C)(C)[C@@H]5CC[C@]43C)[C@H]12	inactive	inactive		inactive		

Reference: ChEMBL document CHEMBL2057104, “Identification of myricetin and scutellarein as novel chemical inhibitors of the SARS coronavirus helicase, nsP13” (Bioorg Med Chem Lett, 2012)
